Measured values from ChEMBL document CHEMBL4765252, “Design, synthesis, and biological evaluation of novel 4H-chromen-4-one derivatives as antituberculosis agents against multidrug-resistant tuberculosis” (Eur J Med Chem, 2020).
≈ marks a conversion by molar mass, not a printed value.

Tests used:
[1] = tested on: Mycobacterium tuberculosis; experiment: Antitubercular activity against Mycobacterium tuberculosis H37Rv assessed as inhibition of bacterial growth; type: functional
[2] = Toxicity in BALB/c mouse infected with Mycobacterium tuberculosis H37Rv assessed as body weight at 25 mg/kg, po administered for 21 days (reference value: 21.32 +/- 1.03 gms); type: organism-based; conditions: in vivo, 504 h, time 21 day
[3] = tested on: Mycobacterium tuberculosis; experiment: In vivo antitubercular activity against Mycobacterium tuberculosis H37Rv infected in BALB/c mouse assessed as reduction in bacterial burden in lungs at 25 mg/kg, po administered for 21 days (reference value: 5.35 +/-0.17 log10CFU); type: functional; conditions: time 21 day
[4] = Selectivity index, ratio of IC50 for African green monkey Vero cells to MIC for Mycobacterium tuberculosis H37Rv; type: toxicity; conditions: read-out: Selectivity Index
Outline: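 SI was calculated as Vero cell cytotoxicity IC50 divided by H37Rv MIC, both in μg/mL.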

[5] = Metabolic stability of the compound in mouse liver microsomes; type: ADME, Microsome
Outline: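 Compound was incubated with mouse liver microsomes plus NADPH for 30 min. Remaining substrate concentration was normalized to the time-zero concentration and given as % remaining. The stability call was made from incubations run without the NADPH cofactor.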

[6] = Metabolic stability of the compound in human liver microsomes; type: ADME, Microsome
[7] = Metabolic stability of the compound in mouse liver microsomes assessed as parent compound remaining […]; type: ADME, Microsome; conditions: read-out: Stabilty
[8] = tested on: Vero; experiment: Cytotoxicity against African green monkey Vero cells assessed as reduction in cell viability; type: cell-based; conditions: Chlorocebus sabaeus
[9] = tested on: Mycobacterium tuberculosis; experiment: Antitubercular activity against Mycobacterium tuberculosis H37Rv assessed as inhibition of bacterial growth measured after 7 days by resazurin assay; type: functional; conditions: 168 h, time 7 day
[10] = tested on: Mycobacterium tuberculosis; experiment: Antitubercular activity against Mycobacterium tuberculosis H37Rv assessed as inhibition of bacterial growth incubated for 6 days by MABA assay; type: functional; conditions: 144 h, time 6 day
[11] = Tmax in BALB/c mouse at 100 mg/kg, po administered as single dose; type: ADME, organism-based; conditions: in vivo
[12] = Volume of distribution in BALB/c mouse at 5 mg/kg, iv administered as single dose; type: ADME, organism-based; conditions: in vivo
[13] = MRT (0 to t) in BALB/c mouse at 5 mg/kg, iv administered as single dose; type: ADME, organism-based; conditions: in vivo
[14] = MRT (0 to infinity) in BALB/c mouse at 100 mg/kg, po administered as single dose; type: ADME, organism-based; conditions: in vivo
[15] = Clearance in BALB/c mouse at 5 mg/kg, iv administered as single dose; type: ADME, organism-based; conditions: in vivo
[16] = tested on: Mycobacterium tuberculosis; experiment: In vivo antitubercular activity against Mycobacterium tuberculosis H37Rv infected in BALB/c mouse assessed as reduction in bacterial burden in lungs at 100 mg/kg, po administered for 21 days (reference value: 5.35 +/-0.17 log10CFU); type: functional; conditions: time 21 day
[17] = Cmax in BALB/c mouse at 100 mg/kg, po administered as single dose; type: ADME, organism-based; set-up: route oral, dose 100 mg/kg; conditions: in vivo
[18] = AUC (0 to t) in BALB/c mouse at 100 mg/kg, po administered as single dose; type: ADME, organism-based; set-up: dose 100 mg/kg; conditions: in vivo
[19] = MRT (0 to infinity) in BALB/c mouse at 5 mg/kg, iv administered as single dose; type: ADME, organism-based; conditions: in vivo
[20] = MRT (0 to t) in BALB/c mouse at 100 mg/kg, po administered as single dose; type: ADME, organism-based; conditions: in vivo
[21] = Toxicity in BALB/c mouse infected with Mycobacterium tuberculosis H37Rv assessed as body weight at 100 mg/kg, po administered for 21 days (reference value: 21.32 +/- 1.03 gms); type: organism-based; conditions: in vivo, 504 h, time 21 day
[22] = Oral bioavailability in BALB/c mouse at 100 mg/kg; type: ADME, organism-based; conditions: in vivo
[23] = Cmax in BALB/c mouse at 5 mg/kg, iv administered as single dose; type: ADME, organism-based; set-up: route intravenous, dose 5 mg/kg; conditions: in vivo
[24] = AUC (0 to infinity) in BALB/c mouse at 5 mg/kg, iv administered as single dose; type: ADME, organism-based; set-up: time infinity, route intravenous, dose 5 mg/kg; conditions: in vivo
[25] = Elimination half life in BALB/c mouse at 5 mg/kg, iv administered as single dose; type: ADME, organism-based; conditions: in vivo, read-out: beta t1/2 (converted)
[26] = AUC (0 to t) in BALB/c mouse at 5 mg/kg, iv administered as single dose; type: ADME, organism-based; set-up: dose 5 mg/kg; conditions: in vivo
[27] = AUC (0 to infinity) in BALB/c mouse at 100 mg/kg, po administered as single dose; type: ADME, organism-based; set-up: time infinity, route oral, dose 100 mg/kg; conditions: in vivo
[28] = Elimination half life in BALB/c mouse at 100 mg/kg, po administered as single dose; type: ADME, organism-based; conditions: in vivo, read-out: beta t1/2 (converted)
[29] = tested on: Mycobacterium tuberculosis; experiment: microbe, parasite or virus in culture; conditions: mc2-7000, 144 h

## CCOC(=O)c1c(-c2ccc(O)cc2)oc2ccc(O)c(CN3CCC3)c2c1=O
[1]
  MIC: 7.91 µg/mL

## CNC(=O)c1c(-c2ccccc2)oc2ccc(O)c(CN3CCCC3)c2c1=O
[1]
  MIC: > 32 µg/mL

## O=c1cc(-c2ccccc2)oc2ccc(O)c(CN3CCCCC3)c12
[1]
  MIC: 3.12 µg/mL

## O=c1c(-c2ccc(O)cc2)coc2ccc(O)c(CN3CCCCC3)c12
[1]
  MIC: > 32 µg/mL

## CCN(CC)Cc1c(O)ccc2oc(-c3ccc(O)cc3)cc(=O)c12
[1]
  MIC: 29.9 µg/mL

## CNC(=O)c1c(-c2ccccc2)oc2ccc(O)c(CN3CCCCC3)c2c1=O
[1]
  MIC: > 32 µg/mL

## CNC(=O)c1c(-c2ccccc2)oc2ccc(O)c(CN3CCC3)c2c1=O
[1]
  MIC: > 32 µg/mL

## CO[C@H]1/C=C/O[C@@]2(C)Oc3c(C)c(O)c4c(O)c(c(/C=N/N5CCN(C)CC5)c(O)c4c3C2=O)NC(=O)/C(C)=C\C=C\[C@H](C)[C@H](O)[C@@H](C)[C@@H](O)[C@@H](C)[C@H](OC(C)=O)[C@@H]1C [RIFAMPIN]
[1]
  MIC: 0.057 µg/mL

## CCOC(=O)c1c(-c2ccc(O)cc2)oc2ccc(O)c(CN3CCCC3)c2c1=O
[1]
  MIC: > 32 µg/mL

## O=c1cc(-c2ccc(O)cc2)oc2ccc(O)c(CNC3CCCCC3)c12
[1]
  MIC: > 32 µg/mL

## O=c1cc(-c2ccccc2)oc2ccc(O)c(CN3CCCC3)c12
[1]
  MIC: 3.68 µg/mL

## CCOC(=O)c1c(-c2ccccc2)oc2ccc(O)c(CN3CCC3)c2c1=O
[1]
  MIC: 14.1 µg/mL

## NNC(=O)c1ccncc1 [ISONIAZID]
[1]
  MIC: 0.039 µg/mL
[2]
  Activity: 20.9 g
[3]
  Activity: 1.76 log10CFU

## O=c1cc(-c2ccccc2)oc2ccc(O)c(CN3CCC3)c12
[1]
  MIC: 3.22 µg/mL

## CN(C)Cc1c(O)ccc2oc(-c3ccc(O)cc3)cc(=O)c12
[1]
  MIC: > 32 µg/mL

## O=c1cc(-c2ccc(O)cc2)oc2ccc(O)c(CN3CCOCC3)c12
[1]
  MIC: > 32 µg/mL

## O=c1cc(-c2ccc(O)cc2)oc2ccc(O)c(CN3CCCC3)c12
[4]
  selectivity ratio: 9
[5]
  Stabilty: Stable
[6]
  Stabilty: Stable
[7]
  remaining at 0.5 h: 102%
[8]
  IC50: 8.8 µg/mL (≈ 26.1 µM)
[1]
  MIC: 0.938 µg/mL

## CCOC(=O)c1c(NC(=O)c2c(F)c(F)c(F)c(F)c2F)sc(C(N)=O)c1C
[1]
  MIC: 0.5 µM

## O=c1cc(-c2ccc(O)cc2)oc2ccc(O)c(CN3CCCCC3)c12
[1]
  MIC: 3.84 µg/mL

## CCOC(=O)c1c(-c2ccccc2)oc2ccc(O)c(CN3CCCCC3)c2c1=O
[1]
  MIC: 31.9 µg/mL

## C=CCCCCCCC[C@H]1C(=O)O[C@@H]1CCCCCNC(=O)c1ccc(N(C)C)cc1
[9]
  MIC: 1.6 µM (≈ 0.686 µg/mL)

## CCOC(=O)c1c(NC(=O)c2c(F)c(F)c(F)c(F)c2F)sc2c1CCN(CC)C2
[10]
  MIC: 0.23 µM (≈ 0.103 µg/mL)

## COC(=O)c1c(NC(=O)c2c(F)c(F)c(F)c(F)c2F)sc2c1CCCCC2
[1]
  MIC: 1 µM

## O=c1cc(-c2ccc(O)cc2)oc2ccc(O)c(CN3CCCCCC3)c12
[1]
  MIC: 7.2 µg/mL

## COc1ccc(-c2cc(=O)c3c(CN4CCCCC4)c(O)ccc3o2)cc1
[1]
  MIC: 7.3 µg/mL

## O=c1cc(-c2ccc(O)cc2)oc2ccc(O)c(CN3CCC3)c12
[11]
  Tmax: 0.25 h
[4]
  selectivity ratio: 117
[12]
  Vd: 8.86 L/kg
[5]
  Stabilty: Stable
[13]
  MRT last: 0.61 h
[14]
  MRT inf: 1.82 h
[15]
  clearance: 80.1 mL/min/kg
[16]
  Activity: 4.77 log10CFU
[17]
  Cmax: 1660 ng/mL
[18]
  AUC(0-t): 4220 ng·h/mL
[6]
  Stabilty: Stable
[19]
  MRT inf: 0.69 h
[20]
  MRT last: 1.7 h
[7]
  remaining at 0.5 h: 96%
[21]
  Activity: 20.57 g
[22]
  bioavailability: 20.5%
[8]
  IC50: 53.1 µg/mL (≈ 164 µM)
[23]
  Cmax: 4460 ng/mL
[1]
  MIC: 0.45 µg/mL
[24]
  AUC(0-inf): 1040 ng·h/mL
[25]
  half-life: 1.28 h
[26]
  AUC(0-t): 1030 ng·h/mL
[27]
  AUC(0-inf): 4290 ng·h/mL
[28]
  half-life: 1.42 h

## CNC(=O)c1c(-c2ccc(O)cc2)oc2ccc(O)c(CN3CCCCC3)c12
[29]
  MIC: 0.09 µM (≈ 0.0342 µg/mL)
[1]
  MIC: 0.047 µg/mL

## COc1ccc(-c2cc(=O)c3cc(O)ccc3o2)cc1
[1]
  MIC: > 32 µg/mL

## O=c1cc(-c2ccc(Cl)cc2)oc2ccc(O)c(CN3CCC3)c12
[1]
  MIC: 28.5 µg/mL

## O=c1cc(-c2ccc(O)cc2)oc2ccc(O)c(CN3CC4(CSC4)C3)c12
[1]
  MIC: 15.3 µg/mL

## CCOC(=O)c1c(-c2ccccc2)oc2ccc(O)c(CN3CCCC3)c2c1=O
[1]
  MIC: > 32 µg/mL

## O=c1cc(-c2ccc(F)cc2)oc2ccc(O)c(CN3CCC3)c12
[1]
  MIC: 3.55 µg/mL

## Cc1ccc(-c2cc(=O)c3c(CN4CCC4)c(O)ccc3o2)cc1
[1]
  MIC: 6.52 µg/mL

## O=c1cc(-c2ccccc2)oc2ccc(O)c(CN3CC4(CSC4)C3)c12
[1]
  MIC: 31.1 µg/mL
